# Measured values published in ChEMBL document CHEMBL3826940, “Amphipathicity Determines Different Cytotoxic Mechanisms of Lysine- or Arginine-Rich Cationic Hydrophobic Peptides in Cancer Cells” (J Med Chem, 2016).
# System: HeLa
# Assay: Membranolytic activity in human HeLa cells expressing GFP after 5 mins by fluorescence leakage assay
# Format: functional, cell-based
# Outline: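 GFP-expressing HeLa cells (1 × 10^4/well, grown 24 h) were treated with peptides at various concentrations in PBS for 5 min. Supernatant was collected after centrifugation at 1000g and its fluorescence read at 485/535 nm. 1% Triton X-100 defined 100% leakage, and LC50 was calculated from three independent experiments.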
row,Compound,LC50 [µM]
1,H-HGGRLLRLLRRLLRLLR-NH2,3.9
2,CC(C)C[C@H](NC(=O)[C@H](CCCNC(=N)N)NC(=O)[C@H](CC(C)C)NC(=O)[C@H](CC(C)C)NC(=O)[C@H](CCCNC(=N)N)NC(=O)[C@H](CCCNC(=N)N)NC(=O)[C@H](CC(C)C)NC(=O)[C@H](CCCNC(=N)N)NC(=O)[C@H](CC(C)C)NC(=O)[C@H](CC(C)C)NC(=O)[C@H](CCCNC(=N)N)NC(=O)[C@H](CC(C)C)NC(=O)[C@H](CC(C)C)NC(=O)[C@H](CCCNC(=N)N)NC(=O)CNC(=O)CNC(=O)[C@@H](N)Cc1cnc[nH]1)C(N)=O,25.9
3,H-HGGKLLKLLKLKKLLKL-NH2,38.8
4,H-HGGKLLKLLKKLLKLLK-NH2,3.6
